Experimental data taken from ChEMBL document CHEMBL2057168, “(1aR,5aR)1a,3,5,5a-Tetrahydro-1H-2,3-diaza-cyclopropa[a]pentalene-4-carboxylic acid (MK-1903): a potent GPR109a agonist that lowers free fatty acids in humans” (J Med Chem, 2012).
The source made the active and inactive calls. The calls are words filed in the database; no cut-off is given here.

Legend:
[1] = biological target: T1, Cytochrome P450 2C8 (Homo sapiens, UniProt P10632); assay: Activity at CYP2C8; format: ADME
T1 sequence (P10632 whole entry): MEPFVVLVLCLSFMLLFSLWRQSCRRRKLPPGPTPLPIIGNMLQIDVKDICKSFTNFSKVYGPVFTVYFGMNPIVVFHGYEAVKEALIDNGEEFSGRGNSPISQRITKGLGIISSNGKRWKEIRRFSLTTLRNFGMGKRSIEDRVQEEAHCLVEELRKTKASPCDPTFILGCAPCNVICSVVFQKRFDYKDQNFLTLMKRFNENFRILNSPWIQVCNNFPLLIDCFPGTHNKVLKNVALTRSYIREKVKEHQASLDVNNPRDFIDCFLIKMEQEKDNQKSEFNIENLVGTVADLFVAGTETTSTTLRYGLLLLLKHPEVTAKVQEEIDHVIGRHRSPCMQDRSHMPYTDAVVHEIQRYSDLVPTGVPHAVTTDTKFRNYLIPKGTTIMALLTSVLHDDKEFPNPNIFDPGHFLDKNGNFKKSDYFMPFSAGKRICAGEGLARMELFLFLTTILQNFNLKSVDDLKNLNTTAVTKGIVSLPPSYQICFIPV

[2] = biological target: Cytochrome P450 2C9 (Homo sapiens, UniProt P11712); assay: Activity at CYP2C9; format: ADME
Chain of Cytochrome P450 2C9 (P11712 whole entry): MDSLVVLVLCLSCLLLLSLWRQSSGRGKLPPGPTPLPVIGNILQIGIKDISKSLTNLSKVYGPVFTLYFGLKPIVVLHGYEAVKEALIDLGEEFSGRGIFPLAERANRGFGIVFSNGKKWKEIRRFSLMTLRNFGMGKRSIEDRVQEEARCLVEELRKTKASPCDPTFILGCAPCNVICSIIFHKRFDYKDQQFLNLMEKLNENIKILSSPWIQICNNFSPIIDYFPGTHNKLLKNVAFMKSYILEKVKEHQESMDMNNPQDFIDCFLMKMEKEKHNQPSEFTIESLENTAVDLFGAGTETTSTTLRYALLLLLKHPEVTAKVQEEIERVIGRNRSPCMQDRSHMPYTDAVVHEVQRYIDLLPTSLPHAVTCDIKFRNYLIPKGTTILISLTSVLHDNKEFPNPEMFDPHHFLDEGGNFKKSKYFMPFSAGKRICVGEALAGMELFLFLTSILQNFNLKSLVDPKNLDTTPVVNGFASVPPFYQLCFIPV

[3] = tested on: Rattus norvegicus; assay: Antidyslipedic activity in fasted Sprague-Dawley rat assessed as decrease in free fatty acid level at 0.001 mg/kg, po by NEFA C-free fatty acid assay; format: functional, organism-based; parameters: dose 0.001 mg/kg
Outline: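 Male Sprague-Dawley rats fasted, compound by oral gavage, serial plasma sampling after dosing for free fatty acids over a time course; vehicle-dosed control group.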

[4] = Terminal half life in mouse; format: ADME, organism-based; details: in vivo, read-out: beta t1/2 (converted)
[5] = Oral bioavailability in mouse; format: ADME, organism-based; details: in vivo
[6] = Plasma clearance in dog; format: ADME, organism-based, Canis lupus familiaris
[7] = Oral bioavailability in rhesus monkey; format: ADME, organism-based, Macaca mulatta; details: in vivo
[8] = tested on: Homo sapiens; assay: Toxicity in po dosed human assessed as occurrence of flushing administered as single dose; format: organism-based; details: in vivo
Outline: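 Healthy human volunteers received single oral doses. Flushing was recorded as a subject-reported adverse event and scored with a flushing symptoms questionnaire. It was compared qualitatively against a 1 g Niaspan dose.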

[9] = AUC (0 to 6 hrs) in human at 175 mg, po QID administered on day 1 followed by 2-days wash out period after which dosing continued up to day 11 measured on day 1; format: ADME, organism-based; parameters: time < 6 hr, dose 175 mg, route oral; details: plasma
Outline: (§1)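 Double-blind, placebo-controlled, randomized dose-escalation study in healthy male volunteers, six cohorts of eight (six active, two placebo). Oral dose on day 1, two-day washout, then dosing days 4–11; the 200 mg qd cohort was titrated over days 1–4. Venous blood taken predose and at 0.5–12 h on days 1, 4 and 11; plasma drug measured. τ 12 h (bid), 24 h (qd), 8 h (tid), 6 h (qid).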

[10] = AUC (0 to 6 hrs) in human at 175 mg, po QID administered on day 1 followed by 2-days wash out period after which dosing continued up to day 11 measured on day 11; format: ADME, organism-based; parameters: time < 6 hr, dose 175 mg, route oral; details: plasma; outline: as §1
[11] = Tmax in human at 150 mg, po TID administered on day 1 followed by 2-days wash out period after which dosing continued up to day 11 measured on day 11; format: ADME, organism-based; details: in vivo
Outline: (§2)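 Double-blind, placebo-controlled, randomized multiple oral dose study in healthy male volunteers (cohorts of eight; six active, two placebo). Dose given on day 1, then a two-day washout, then dosing days 4–11; for the QD arm, subjects were titrated over days 1–4. Venous plasma sampled predose and 0.5, 1, 1.5, 2, 4, 6, 8, 10, 12 h postdose on days 1, 4 and 11. Tmax reported as median (min–max).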

[12] = Tmax in human at titreated po dose administered from day 1 to 4 followed by 200 mg, po QD administered up to day 11 measured on day 4; format: ADME, organism-based; details: in vivo; outline: as §2
[13] = Tmax in human at 175 mg, po QID administered on day 1 followed by 2-days wash out period after which dosing continued up to day 11 measured on day 1; format: ADME, organism-based; details: in vivo; outline: as §2
[14] = Tmax in human at 175 mg, po QID administered on day 1 followed by 2-days wash out period after which dosing continued up to day 11 measured on day 4; format: ADME, organism-based; details: in vivo; outline: as §2
[15] = Apparent half life in human at 50 mg, po BID administered on day 1 followed by 2-day wash out period after which dosing continued up to day 11 measured on day 11; format: ADME, organism-based; details: in vivo, read-out: t1/2(app) (converted); outline: as §1
[16] = Apparent half life in human at 100 mg, po BID administered on day 1 followed by 2-day wash out period after which dosing continued up to day 11 measured on day 11; format: ADME, organism-based; details: in vivo, read-out: t1/2(app) (converted); outline: as §1
[17] = Apparent half life in human at 150 mg, po TID administered on day 1 followed by 2-day wash out period after which dosing continued up to day 11 measured on day 11; format: ADME, organism-based; details: in vivo, read-out: t1/2(app) (converted); outline: as §1
[18] = tested on: Homo sapiens; assay: Toxicity in human assessed as occurrence of flushing at 10 to >10 mg administered as single dose; format: organism-based; details: in vivo
Outline: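 Healthy volunteers scored subject-reported flushing with a flushing symptoms questionnaire after single oral doses and during repeat divided daily dosing.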

[19] = Cmax in human at 100 mg, po BID administered on day 1 followed by 2-day wash out period after which dosing continued up to day 11 measured on day 11; format: ADME, organism-based; parameters: dose 100 mg, route oral; details: in vivo; outline: as §1
[20] = Cmax in human at 150 mg, po BID administered on day 1 followed by 2-day wash out period after which dosing continued up to day 11 measured on day 11; format: ADME, organism-based; parameters: dose 150 mg, route oral; details: in vivo
Outline: (§3)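 Healthy male volunteers took part in a double-blind, randomized, placebo-controlled dose-escalation study, with cohorts of 8 (6 on drug, 2 on placebo). Each subject got an oral dose on day 1, then a 2-day washout, then dosing on days 4–11. The 200 mg qd group was titrated over days 1–4. Venous plasma was sampled predose and 0.5–12 h postdose on days 1, 4 and 11, and predose on days 5–10 for troughs.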

[21] = Cmax in human at titreated po dose administered from day 1 to 4 followed by 200 mg, po QD administered up to day 11 measured on day 11; format: ADME, organism-based; parameters: dose 200 mg, route oral; details: in vivo; outline: as §3
[22] = Cmax in human at 175 mg, po QID administered on day 1 followed by 2-days wash out period after which dosing continued up to day 11 measured on day 1; format: ADME, organism-based; parameters: dose 175 mg, route oral; details: in vivo; outline: as §3
[23] = Cmax in human at 175 mg, po QID administered on day 1 followed by 2-days wash out period after which dosing continued up to day 11 measured on day 11; format: ADME, organism-based; parameters: dose 175 mg, route oral; details: in vivo; outline: as §3
[24] = Cmin in human at 100 mg, po BID administered on day 1 followed by 2-day wash out period after which dosing continued up to day 11 measured on day 1 at 12 hrs; format: ADME, organism-based; details: in vivo, read-out: Cmin; outline: as §3
[25] = Cmin in human at 150 mg, po TID administered on day 1 followed by 2-days wash out period after which dosing continued up to day 11 measured on day 4 at 8 hrs; format: ADME, organism-based; details: in vivo, read-out: Cmin; outline: as §3
[26] = Cmin in human at 175 mg, po QID administered on day 1 followed by 2-days wash out period after which dosing continued up to day 11 measured on day 11 at 6 hrs; format: ADME, organism-based; details: in vivo, read-out: Cmin; outline: as §3
[27] = Tmax in human at 150 mg, po BID administered on day 1 followed by 2-day wash out period after which dosing continued up to day 11 measured on day 11; format: ADME, organism-based; details: in vivo; outline: as §2

Structure (SMILES): O=C(O)c1n[nH]c2c1C[C@H]1C[C@@H]21
- Activity [1]: Not Active
- Activity [2]: Not Active
- Activity [3]: inactive
- half-life [4]: 8.7 h
- bioavailability [5]: 40%
- clearance [6]: 3.1 mL/min/kg
- bioavailability [7]: 39%
- MTD [8]: 200 mg
- AUC at 6 h [9]: 0.13 µM·h
- AUC at 6 h [10]: 0.123 µM·h
- Tmax [11]: 1 h
- Tmax [12]: 1.5 h
- Tmax [13]: 1.25 h
- Tmax [14]: 1 h
- half-life [15]: 1.9 h
- half-life [16]: 2.2 h
- half-life [17]: 11 h
- Activity [18]: Toxic
- Cmax [19]: 32.5 nM
- Cmax [20]: 27.7 nM
- Cmax [21]: 49.8 nM
- Cmax [22]: 52.6 nM
- Cmax [23]: 56 nM
- concentration at 12 h [24]: 0.124 nM
- concentration at 8 h [25]: 0.583 nM
- concentration at 6 h [26]: 2.86 nM
- Tmax [27]: 1 h
